What is called IC50 is the concentration at which inhibition is half-maximal. The term AUC denotes concentration integrated over time. Low values mean low exposure, high ones high exposure. The term share remaining denotes what is left of the initial amount, in per cent. A lower share remaining goes with a greater loss.

Data on four molecules can be found in ChEMBL document CHEMBL3621099, “Design and synthesis of carbazole carboxamides as promising inhibitors of Bruton's tyrosine kinase (BTK) and Janus kinase 2 (JAK2)” (Bioorg Med Chem Lett, 2015).

The target of data set [1] is Tyrosine-protein kinase Lyn (Homo sapiens, UniProt P07948). The experiment in a line: Inhibition of LYNa (unknown origin).
Tyrosine-protein kinase Lyn, sequence (P07948 whole entry): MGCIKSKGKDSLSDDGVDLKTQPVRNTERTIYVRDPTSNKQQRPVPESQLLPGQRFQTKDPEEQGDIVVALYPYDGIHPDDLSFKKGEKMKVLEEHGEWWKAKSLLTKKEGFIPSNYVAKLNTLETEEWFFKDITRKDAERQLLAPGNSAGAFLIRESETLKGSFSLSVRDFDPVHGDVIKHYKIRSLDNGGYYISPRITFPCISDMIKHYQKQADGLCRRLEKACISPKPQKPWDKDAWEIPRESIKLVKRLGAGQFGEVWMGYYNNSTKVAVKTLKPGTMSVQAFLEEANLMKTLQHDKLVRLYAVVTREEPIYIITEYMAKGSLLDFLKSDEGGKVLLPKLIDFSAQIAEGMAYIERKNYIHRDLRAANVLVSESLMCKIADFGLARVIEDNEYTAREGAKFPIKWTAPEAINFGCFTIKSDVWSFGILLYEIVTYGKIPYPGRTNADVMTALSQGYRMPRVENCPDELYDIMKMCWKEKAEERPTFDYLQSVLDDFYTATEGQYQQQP
Data set [2] concerns the target Non-receptor tyrosine-protein kinase TYK2 (Homo sapiens, UniProt P29597). Nature of the data set: Inhibition of TYK2 (unknown origin).
The target of data set [3] is Cyclin-dependent kinase 2 (Homo sapiens, UniProt P24941). The experiment in a line: Inhibition of CDK2 (unknown origin).
Another data set deals with T1, Aurora kinase A (Homo sapiens, UniProt O14965).
T1 sequence (O14965 whole entry): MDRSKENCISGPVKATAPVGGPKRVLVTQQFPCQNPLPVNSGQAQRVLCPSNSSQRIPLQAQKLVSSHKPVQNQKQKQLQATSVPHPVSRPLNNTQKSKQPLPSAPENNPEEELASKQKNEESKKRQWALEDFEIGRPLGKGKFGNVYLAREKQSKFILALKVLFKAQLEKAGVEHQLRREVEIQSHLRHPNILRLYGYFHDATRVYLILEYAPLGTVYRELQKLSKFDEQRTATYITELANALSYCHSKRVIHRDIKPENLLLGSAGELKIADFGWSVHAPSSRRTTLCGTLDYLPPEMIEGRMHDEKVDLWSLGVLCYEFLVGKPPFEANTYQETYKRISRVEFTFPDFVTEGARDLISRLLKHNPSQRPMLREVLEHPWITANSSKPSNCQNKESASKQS
The experiment in a line: Inhibition of Aurora-A (unknown origin).

The target in data set [4] is Tyrosine-protein kinase Lck (Homo sapiens, UniProt P06239). Nature of the data set: Inhibition of LCK (unknown origin).
Tyrosine-protein kinase Lck, sequence (P06239 whole entry): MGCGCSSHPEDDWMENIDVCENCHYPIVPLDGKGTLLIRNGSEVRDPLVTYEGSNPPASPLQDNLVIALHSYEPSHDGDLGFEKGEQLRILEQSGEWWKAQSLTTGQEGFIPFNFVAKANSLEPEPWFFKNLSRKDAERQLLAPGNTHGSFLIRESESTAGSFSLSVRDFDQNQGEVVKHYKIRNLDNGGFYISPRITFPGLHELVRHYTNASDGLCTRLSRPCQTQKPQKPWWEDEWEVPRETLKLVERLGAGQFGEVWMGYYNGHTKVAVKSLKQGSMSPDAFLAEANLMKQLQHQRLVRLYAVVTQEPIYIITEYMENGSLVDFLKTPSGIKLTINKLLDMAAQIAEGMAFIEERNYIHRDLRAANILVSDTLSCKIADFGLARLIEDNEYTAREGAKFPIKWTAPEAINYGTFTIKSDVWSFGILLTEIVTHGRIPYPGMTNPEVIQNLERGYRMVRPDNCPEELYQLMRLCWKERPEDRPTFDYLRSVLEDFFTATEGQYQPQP
Data set [5] addresses Mast/stem cell growth factor receptor Kit (Homo sapiens, UniProt P10721). The experiment in a line: Inhibition of cKIT (unknown origin).
Data set [6] addresses T2, Tyrosine-protein kinase TXK (Homo sapiens, UniProt P42681).
T2 sequence (P42681 whole entry): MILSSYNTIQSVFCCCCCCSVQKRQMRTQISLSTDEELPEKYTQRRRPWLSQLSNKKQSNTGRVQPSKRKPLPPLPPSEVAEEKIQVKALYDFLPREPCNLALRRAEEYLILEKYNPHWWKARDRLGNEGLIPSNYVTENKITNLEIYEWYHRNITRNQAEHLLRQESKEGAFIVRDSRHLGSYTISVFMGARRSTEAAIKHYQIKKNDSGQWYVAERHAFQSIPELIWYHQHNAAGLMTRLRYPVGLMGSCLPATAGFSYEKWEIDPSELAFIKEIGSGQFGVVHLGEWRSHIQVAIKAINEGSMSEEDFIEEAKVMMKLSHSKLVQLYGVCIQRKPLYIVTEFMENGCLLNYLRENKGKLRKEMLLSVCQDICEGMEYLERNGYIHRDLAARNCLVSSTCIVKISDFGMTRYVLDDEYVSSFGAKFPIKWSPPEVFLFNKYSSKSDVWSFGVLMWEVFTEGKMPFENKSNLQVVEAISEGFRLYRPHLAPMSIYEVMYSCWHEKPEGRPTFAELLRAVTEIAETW
The experiment in a line: Inhibition of TXK (unknown origin).

In data set [7] the target is T3, Tyrosine-protein kinase ITK/TSK (Homo sapiens, UniProt Q08881).
T3 sequence (Q08881 whole entry): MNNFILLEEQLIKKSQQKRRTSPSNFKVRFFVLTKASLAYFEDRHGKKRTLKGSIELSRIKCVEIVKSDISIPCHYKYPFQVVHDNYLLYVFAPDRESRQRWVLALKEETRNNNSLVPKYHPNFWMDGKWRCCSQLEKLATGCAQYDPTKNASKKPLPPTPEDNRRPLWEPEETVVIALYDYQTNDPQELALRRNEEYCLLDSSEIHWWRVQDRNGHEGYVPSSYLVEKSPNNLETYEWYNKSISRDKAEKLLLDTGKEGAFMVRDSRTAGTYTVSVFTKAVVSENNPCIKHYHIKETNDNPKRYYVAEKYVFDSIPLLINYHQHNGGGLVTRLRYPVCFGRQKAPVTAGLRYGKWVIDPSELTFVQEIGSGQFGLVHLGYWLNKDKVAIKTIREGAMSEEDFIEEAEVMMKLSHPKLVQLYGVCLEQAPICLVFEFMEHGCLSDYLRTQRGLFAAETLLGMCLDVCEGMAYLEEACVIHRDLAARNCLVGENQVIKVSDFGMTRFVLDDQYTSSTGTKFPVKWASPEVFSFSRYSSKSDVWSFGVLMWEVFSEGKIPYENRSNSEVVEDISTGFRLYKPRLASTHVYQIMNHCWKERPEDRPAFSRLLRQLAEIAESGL
The experiment in a line: Inhibition of ITK (unknown origin).

Data set [8] has as its target T4, Tyrosine-protein kinase Tec (Homo sapiens, UniProt P42680).
T4 sequence (P42680 whole entry): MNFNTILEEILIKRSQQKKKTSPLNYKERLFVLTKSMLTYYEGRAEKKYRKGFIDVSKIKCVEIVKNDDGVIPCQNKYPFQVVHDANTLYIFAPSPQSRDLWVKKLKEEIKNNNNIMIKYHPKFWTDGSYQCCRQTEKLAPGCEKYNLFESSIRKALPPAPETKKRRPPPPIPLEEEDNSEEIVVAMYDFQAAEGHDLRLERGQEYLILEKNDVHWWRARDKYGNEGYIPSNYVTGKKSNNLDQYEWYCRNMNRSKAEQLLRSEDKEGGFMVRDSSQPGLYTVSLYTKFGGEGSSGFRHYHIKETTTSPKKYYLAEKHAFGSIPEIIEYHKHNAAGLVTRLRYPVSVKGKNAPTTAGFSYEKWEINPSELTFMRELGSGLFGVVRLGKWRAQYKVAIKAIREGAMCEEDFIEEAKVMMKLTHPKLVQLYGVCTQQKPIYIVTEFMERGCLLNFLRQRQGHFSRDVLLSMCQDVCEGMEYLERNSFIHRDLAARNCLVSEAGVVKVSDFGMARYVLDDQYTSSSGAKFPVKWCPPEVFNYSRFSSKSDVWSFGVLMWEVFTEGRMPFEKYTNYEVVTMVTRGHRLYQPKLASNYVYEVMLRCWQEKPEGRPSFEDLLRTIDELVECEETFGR
Nature of the data set: Inhibition of TEC (unknown origin).

The target of data set [9] is Tyrosine-protein kinase BTK (Homo sapiens, UniProt Q06187). Nature of the data set: Inhibition of human recombinant BTK.
Tyrosine-protein kinase BTK, sequence (Q06187 whole entry): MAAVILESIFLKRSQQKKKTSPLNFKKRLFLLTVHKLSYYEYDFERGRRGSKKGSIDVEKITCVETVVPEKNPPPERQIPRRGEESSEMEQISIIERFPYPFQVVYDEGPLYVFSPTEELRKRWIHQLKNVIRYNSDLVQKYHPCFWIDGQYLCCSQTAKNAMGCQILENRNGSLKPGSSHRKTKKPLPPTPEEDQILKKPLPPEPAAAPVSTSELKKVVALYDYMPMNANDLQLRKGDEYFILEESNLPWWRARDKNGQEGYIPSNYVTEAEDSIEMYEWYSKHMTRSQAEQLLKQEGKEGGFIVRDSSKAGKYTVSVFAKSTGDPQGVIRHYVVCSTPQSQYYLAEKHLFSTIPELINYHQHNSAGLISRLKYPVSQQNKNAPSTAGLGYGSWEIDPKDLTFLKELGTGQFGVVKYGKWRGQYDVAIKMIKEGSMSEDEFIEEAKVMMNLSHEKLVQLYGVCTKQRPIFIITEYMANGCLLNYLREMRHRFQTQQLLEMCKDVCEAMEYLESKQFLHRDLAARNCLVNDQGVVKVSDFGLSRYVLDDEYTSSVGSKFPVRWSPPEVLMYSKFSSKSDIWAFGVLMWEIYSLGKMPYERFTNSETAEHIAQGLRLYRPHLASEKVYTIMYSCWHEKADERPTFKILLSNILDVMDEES
Data set [10] has as its target T5, Cytoplasmic tyrosine-protein kinase BMX (Homo sapiens, UniProt P51813).
T5 sequence (P51813 whole entry): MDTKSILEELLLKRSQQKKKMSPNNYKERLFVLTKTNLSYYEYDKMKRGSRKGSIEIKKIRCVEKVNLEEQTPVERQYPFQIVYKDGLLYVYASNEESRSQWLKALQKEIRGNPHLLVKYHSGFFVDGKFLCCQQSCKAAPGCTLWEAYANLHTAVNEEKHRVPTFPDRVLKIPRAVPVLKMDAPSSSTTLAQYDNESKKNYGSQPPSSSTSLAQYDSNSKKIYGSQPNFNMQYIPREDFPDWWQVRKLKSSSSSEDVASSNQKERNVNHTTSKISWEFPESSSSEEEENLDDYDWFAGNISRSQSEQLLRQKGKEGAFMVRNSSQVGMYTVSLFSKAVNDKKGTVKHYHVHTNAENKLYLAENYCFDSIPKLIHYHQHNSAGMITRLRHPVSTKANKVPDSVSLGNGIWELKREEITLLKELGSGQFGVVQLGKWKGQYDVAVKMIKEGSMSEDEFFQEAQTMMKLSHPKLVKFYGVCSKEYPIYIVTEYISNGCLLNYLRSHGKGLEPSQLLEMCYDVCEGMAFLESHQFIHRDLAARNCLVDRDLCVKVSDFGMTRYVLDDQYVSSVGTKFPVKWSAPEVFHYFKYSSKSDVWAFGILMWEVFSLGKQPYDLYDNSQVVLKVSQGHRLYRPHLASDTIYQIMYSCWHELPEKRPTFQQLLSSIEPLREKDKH
Nature of the data set: Inhibition of BMX (unknown origin).

The nature of data set [11]: AUC in mouse at 10 mg/kg, po. Format: ADME, organism-based. Particulars: in vivo.
Data set [12] concerns the target Tyrosine-protein kinase JAK2 (Homo sapiens, UniProt O60674). Nature of the data set: Inhibition of JAK2 (unknown origin).
A short description of data set [13]: Drugrecovery in rat liver microsomes after 10 mins. The format is ADME. Put shortly: (§1)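 Test compound at 0.5 μM was incubated with human, rat or mouse liver microsomes for 10 minutes at 37 °C. The readout was the percentage of unchanged compound recovered after incubation.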
On the technique in general: Liver microsomes are vesicles of endoplasmic reticulum, rich in cytochrome P450 enzymes.

Data set [14] in a line: Drugrecovery in mouse liver microsomes after 10 mins. The format is ADME. Put shortly: as §1
The nature of data set [15]: Drugrecovery in human liver microsomes after 10 mins. Format: ADME. Put shortly: as §1

Non-receptor tyrosine-protein kinase TYK2, sequence (P29597 whole entry): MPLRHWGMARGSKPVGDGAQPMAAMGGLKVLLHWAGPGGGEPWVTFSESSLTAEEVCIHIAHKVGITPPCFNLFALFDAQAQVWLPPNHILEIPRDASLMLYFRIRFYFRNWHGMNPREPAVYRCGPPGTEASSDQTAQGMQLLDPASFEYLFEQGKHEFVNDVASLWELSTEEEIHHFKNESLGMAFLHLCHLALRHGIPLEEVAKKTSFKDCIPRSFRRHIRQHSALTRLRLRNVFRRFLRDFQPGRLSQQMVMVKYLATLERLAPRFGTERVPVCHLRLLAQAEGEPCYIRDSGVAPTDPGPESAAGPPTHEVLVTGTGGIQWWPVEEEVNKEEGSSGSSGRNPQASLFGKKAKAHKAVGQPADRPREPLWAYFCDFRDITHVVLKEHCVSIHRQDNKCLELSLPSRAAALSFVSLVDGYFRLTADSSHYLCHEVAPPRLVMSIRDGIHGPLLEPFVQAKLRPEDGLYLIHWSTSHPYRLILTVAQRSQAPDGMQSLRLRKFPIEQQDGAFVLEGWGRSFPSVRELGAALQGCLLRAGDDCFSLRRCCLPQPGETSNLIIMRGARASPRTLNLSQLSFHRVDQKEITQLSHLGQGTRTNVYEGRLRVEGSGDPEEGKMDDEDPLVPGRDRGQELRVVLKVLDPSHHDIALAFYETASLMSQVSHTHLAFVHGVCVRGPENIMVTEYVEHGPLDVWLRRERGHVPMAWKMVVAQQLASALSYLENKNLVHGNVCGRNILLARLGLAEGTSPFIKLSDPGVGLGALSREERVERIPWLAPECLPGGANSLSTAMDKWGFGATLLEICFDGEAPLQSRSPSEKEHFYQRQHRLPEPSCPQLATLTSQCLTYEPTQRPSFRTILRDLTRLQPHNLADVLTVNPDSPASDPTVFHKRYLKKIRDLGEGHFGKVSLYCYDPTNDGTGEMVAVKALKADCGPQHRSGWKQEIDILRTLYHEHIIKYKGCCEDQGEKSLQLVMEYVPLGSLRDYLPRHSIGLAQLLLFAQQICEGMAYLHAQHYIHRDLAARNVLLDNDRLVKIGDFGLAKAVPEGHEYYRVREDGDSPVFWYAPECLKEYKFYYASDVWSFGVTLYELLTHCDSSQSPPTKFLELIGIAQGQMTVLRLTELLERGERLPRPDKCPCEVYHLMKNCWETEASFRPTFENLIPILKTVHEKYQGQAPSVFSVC
Mast/stem cell growth factor receptor Kit, sequence (P10721 whole entry): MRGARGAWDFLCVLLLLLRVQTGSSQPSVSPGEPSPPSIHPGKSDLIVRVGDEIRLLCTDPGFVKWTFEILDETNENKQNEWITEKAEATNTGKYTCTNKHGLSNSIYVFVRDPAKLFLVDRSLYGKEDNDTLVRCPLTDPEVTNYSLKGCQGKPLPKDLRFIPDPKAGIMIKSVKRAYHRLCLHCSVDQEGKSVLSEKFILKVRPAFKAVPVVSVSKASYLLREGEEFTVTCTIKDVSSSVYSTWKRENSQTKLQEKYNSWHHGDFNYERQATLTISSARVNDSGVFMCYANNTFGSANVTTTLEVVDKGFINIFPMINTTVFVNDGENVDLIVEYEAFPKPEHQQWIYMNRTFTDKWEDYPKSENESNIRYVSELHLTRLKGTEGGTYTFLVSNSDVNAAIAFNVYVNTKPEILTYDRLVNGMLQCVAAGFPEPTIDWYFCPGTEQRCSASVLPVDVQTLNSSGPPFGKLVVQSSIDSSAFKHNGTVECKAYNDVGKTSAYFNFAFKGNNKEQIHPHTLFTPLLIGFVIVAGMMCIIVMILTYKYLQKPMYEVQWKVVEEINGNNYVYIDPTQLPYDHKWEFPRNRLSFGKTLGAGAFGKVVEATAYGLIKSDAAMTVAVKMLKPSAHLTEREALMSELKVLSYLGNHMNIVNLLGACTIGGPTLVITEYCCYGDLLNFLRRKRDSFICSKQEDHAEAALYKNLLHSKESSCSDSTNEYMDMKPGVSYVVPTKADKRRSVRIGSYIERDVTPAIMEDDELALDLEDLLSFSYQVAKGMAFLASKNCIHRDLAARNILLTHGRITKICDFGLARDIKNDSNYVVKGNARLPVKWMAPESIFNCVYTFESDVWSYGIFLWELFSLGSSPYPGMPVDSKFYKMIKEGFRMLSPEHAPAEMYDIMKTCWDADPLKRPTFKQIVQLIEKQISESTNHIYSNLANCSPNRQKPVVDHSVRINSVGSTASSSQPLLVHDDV
Tyrosine-protein kinase JAK2, sequence (O60674 whole entry): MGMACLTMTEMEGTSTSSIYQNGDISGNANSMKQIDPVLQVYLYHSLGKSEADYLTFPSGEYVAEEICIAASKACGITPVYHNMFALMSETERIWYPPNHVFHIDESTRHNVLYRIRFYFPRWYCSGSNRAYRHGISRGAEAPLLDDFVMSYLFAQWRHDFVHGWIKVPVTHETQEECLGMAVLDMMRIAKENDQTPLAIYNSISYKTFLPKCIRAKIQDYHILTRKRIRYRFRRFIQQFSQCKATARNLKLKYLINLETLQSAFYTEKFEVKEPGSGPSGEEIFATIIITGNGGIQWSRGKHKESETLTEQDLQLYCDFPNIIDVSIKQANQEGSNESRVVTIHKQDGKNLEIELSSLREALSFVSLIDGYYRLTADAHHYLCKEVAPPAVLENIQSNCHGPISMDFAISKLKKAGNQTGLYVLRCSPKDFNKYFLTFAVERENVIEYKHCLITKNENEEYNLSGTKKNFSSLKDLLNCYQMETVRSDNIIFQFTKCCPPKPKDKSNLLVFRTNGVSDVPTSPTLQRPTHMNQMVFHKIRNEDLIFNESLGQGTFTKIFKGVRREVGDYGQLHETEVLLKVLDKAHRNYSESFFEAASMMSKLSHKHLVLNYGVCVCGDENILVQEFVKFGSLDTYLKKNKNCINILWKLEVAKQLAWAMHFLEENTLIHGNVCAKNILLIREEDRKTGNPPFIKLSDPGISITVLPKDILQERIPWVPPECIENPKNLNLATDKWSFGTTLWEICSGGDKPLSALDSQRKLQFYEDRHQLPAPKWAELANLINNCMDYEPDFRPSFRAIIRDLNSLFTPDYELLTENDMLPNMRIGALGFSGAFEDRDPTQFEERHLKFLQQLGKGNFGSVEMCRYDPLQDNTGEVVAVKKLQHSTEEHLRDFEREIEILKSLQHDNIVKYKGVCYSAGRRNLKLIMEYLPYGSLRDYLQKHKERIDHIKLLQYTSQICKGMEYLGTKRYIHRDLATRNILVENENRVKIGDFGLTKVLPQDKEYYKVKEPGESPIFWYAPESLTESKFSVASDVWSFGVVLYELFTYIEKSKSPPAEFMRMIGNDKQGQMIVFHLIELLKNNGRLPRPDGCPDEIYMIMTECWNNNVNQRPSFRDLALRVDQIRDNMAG

Take `CN1CCN(C(=O)c2ccc3c(c2)[nH]c2c(C(N)=O)ccc(-c4ccccc4F)c23)CC1`: the IC50 in data set [1] was 68 nM; in data set [2] it was 753 nM; in [3], 610 nM; against Aurora kinase A, 444 nM; in [4] it was 81 nM; in data set [5], 41 nM. For the same molecule, the IC50 came out at 119 nM in data set [6]; 39 nM in data set [7]; 116 nM in data set [8]; 15 nM in data set [9]; 119 nM in data set [10]. The AUC in data set [11] turned out to be 25.6 µM·h.
For `CC(=O)Nc1cccc(-c2ccc(C(N)=O)c3[nH]c4cc(C(=O)N5CCN(C)CC5)ccc4c23)c1C`, the IC50 in [1] is 204 nM; in data set [2], > 2000 nM; in [3], 2700 nM; against Aurora kinase A, > 2000 nM; in [4], 108 nM; in data set [5], 471 nM. The concentration for half-maximal inhibition (IC50) was 172 nM in [6]; 55 nM in [7]; 162 nM in [8]; 193 nM in data set [10]; 212 nM in [12].
For `CN1CCN(C(=O)c2ccc3c(c2)[nH]c2c(C(N)=O)ccc(-c4cccc(NC(=O)c5ccc(N(C)C)cc5)c4F)c23)CC1`, the half-maximal inhibitory concentration (IC50) in data set [1] is 824 nM; in data set [2] it was 14300 nM; in data set [3] it was > 50000 nM; on Aurora kinase A it was 493 nM; in data set [4], 569 nM; in data set [5], 1050 nM. The IC50 in [6] stood at 95 nM; in data set [7], 115 nM; in data set [8], 41 nM; in data set [9], 3 nM; in data set [10] it was 109 nM.
In the case of `CC(C)(C)c1ccc(C(=O)N[C@@H]2CCCN(c3ccc(C(N)=O)c(Nc4ccc(C(=O)N5CCOCC5)cc4)n3)C2)cc1`, the share remaining at 10 min in [13], in [14] and in data set [15] was < 3% each time.
